Assay results from different studies.
Target: Calcium/calmodulin-dependent protein kinase type II subunit gamma (CAMK2G, Homo sapiens, UniProt Q13555)

SMILES	assay	conditions	remaining binding
C[C@@H]1CN(c2cc(-c3n[nH]c4ccc(OC5(C)CC5)cc34)ncn2)C[C@H](C)O1	cell-free assay, competition with immobilised ligand	0.1 µM	100%
Cc1cnn2ncc(-c3ccnc(N(C)C)n3)c2c1	binding	1 µM	64%
O=C(c1ccc(Nc2nccc(-c3cc4ccccc4s3)n2)cc1)N1CCC(N2CCCC2)CC1	binding, competition with immobilised ligand	1 µM	81%
CN(C)c1nccc(-c2cnn3ncccc23)n1	binding	1 µM	100%
CO[C@H]1CC[C@H](CNc2ccc(S(=O)(=O)NC(=O)c3ccc(N4CCN(CC5=C(c6ccc(Cl)cc6)CC(C)(C)CC5)CC4)cc3Oc3cnc4[nH]ccc4c3)cc2[N+](=O)[O-])CC1	cell-free assay, competition with immobilised ligand	1 µM	75%
COc1cnc(Nc2cccc(S(N)(=O)=O)c2)nc1N1CCN(c2ccccc2)CC1	binding, competition with immobilised ligand	1 µM	94%
Nc1ncc2c(n1)-c1c([nH]c3ccc(C#CC4CC4)cc13)CCCC2	binding, competition with immobilised ligand	1 µM	100%
C=CC(=O)N1CCC(C(=O)NCC(=O)N2CCN(c3nc(-c4cnc(N)nc4C(F)F)nc(N4CCOCC4)n3)CC2)CC1	binding, competition with immobilised ligand	1 µM	100%
O=C(c1ccc(Nc2ncc(Cl)c(-c3cc4ccccc4s3)n2)cc1)N1CCC(N2CCCC2)CC1	binding, competition with immobilised ligand	1 µM	82%
COc1ccnn2ncc(-c3ccnc(N(C)C)n3)c12	binding	1 µM	100%
FC(F)(F)Oc1cccc(-c2cnc3ccc(-c4ccncc4)nn23)c1	cell-free assay, competition with immobilised ligand	5 µM	39%
CC1CCCN1c1nccc(-c2cnn3ncccc23)n1 (centres unmarked)	binding	1 µM	100%
CCOC(=O)c1cc2cc(-c3cc(C(=O)NCc4ccc(C(=O)O)cc4)nn3C)ccc2[nH]1	cell-free assay, competition with immobilised ligand	0.1 µM	100%
CN(CCCC(F)(F)F)c1nccc(-c2cnn3ncccc23)n1	binding	1 µM	100%
O=C(O)[C@H]1[C@H](Cn2nnc3ccccc3c2=O)CC[C@@H]1C(=O)c1ccc(OCCC2CCOCC2)cc1	cell-free assay, competition with immobilised ligand	1 µM	90%
F[C@@H]1CCN(c2nccc(-c3cnn4ncccc34)n2)C1	binding	1 µM	100%
O=C(N1CCS(=O)(=O)CC1)N1C[C@H](c2ccc(OC(F)(F)F)cc2)C[C@H](c2nc(C3CC3)no2)C1	cell-free assay, competition with immobilised ligand	1 µM	100%
O=C(NCCCN1CCOCC1)c1ccc(Nc2nccc(-c3cc4ccccc4s3)n2)cc1	binding, competition with immobilised ligand	1 µM	90%
Cc1cc(-n2nc(Cc3cc(F)cc(C(F)(F)F)c3)nc2C)ccc1C(N)=O	cell-free assay, competition with immobilised ligand	1 µM	100%
O=C(NCC1CCOCC1)c1n[nH]cc1NC(=O)c1c(F)cccc1F	binding, competition with immobilised ligand	1 µM	88%
